Values after ≈ are worked out from the molar mass of the structure shown.
What was measured:
[1] = molecular target: T1, Bromodomain-containing protein 4 (Homo sapiens, UniProt O60885); experiment: Inhibition of BRD4 (unknown origin)
Summary of the method: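 BRD4 binding assay; IC50 in nM, reported as mean ± SEM.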

[2] = molecular target: T1, Bromodomain-containing protein 4; experiment: Inhibition of BRD4 (unknown origin) assessed as reduction in c-Myc expression
Summary of the method: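 Functional c-Myc assay with MYC expression as the read-out; IC50 in nM, reported as mean ± SEM.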

[3] = Antiproliferative activity against Velcade-resistant human JJN-3R cells assessed as reduction in cell viability; format: functional, cell-based
Summary of the method: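 Multiple myeloma cell proliferation assay in the Velcade-resistant JJN3R line; IC50 taken from proliferation.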

[4] = Metabolic stability in human liver microsomes assessed as half life measured upto 120 mins; format: ADME, Microsome
[5] = Metabolic stability in rat liver microsomes assessed as half life measured upto 120 mins; format: ADME, Microsome
[6] = Metabolic stability in mouse liver microsomes assessed as half life measured upto 120 mins; format: ADME, Microsome
[7] = Metabolic stability in dog liver microsomes assessed as half life measured upto 120 mins; format: ADME, Canis lupus familiaris, Microsome; details: for half-life: liver microsomes
[8] = Metabolic stability in monkey liver microsomes assessed as half life measured upto 120 mins; format: ADME, Macaca mulatta, Microsome; details: rhesus monkey
[9] = Permeability of the compound at pH 7.4 by PAMPA; format: ADME; details: read-out: permeability
Summary of the method: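 PAMPA run at pH 7.4; permeability reported in nm/sec.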

[10] = Protein binding in human serum assessed as free fraction; format: ADME, cell-free
[11] = Solubility of the compound in phosphate buffer at pH 6.5; format: physicochemical
Summary of the method: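 Solubility measured in 50 mM phosphate buffer at pH 6.5; reported in µg/mL.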

[12] = AUC (0 to 24 hrs) in mouse at 3 mg/kg, po measured for 24 hrs; format: ADME, organism-based; design: route oral, time 24 hrs, dose 3 mg/kg; details: in vivo
[13] = Antitumor activity against human JJN-3R cells xenografted in mouse assessed as tumor growth inhibition at 1 mg/kg, po qd administered for 7 days beginning 8 days after tumor-cell implantation; format: functional; details: 168 h, time 7 day, read-out: TGI
Summary of the method: (§1)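 JJN3R multiple myeloma xenograft in mice. Oral dosing once daily for 7 days began 8 days after tumor-cell implantation, on established tumors. Read-out was % tumor growth inhibition, and the minimum efficacious dose was identified.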

[14] = Antitumor activity against human JJN-3R cells xenografted in po dosed mouse assessed as tumor growth inhibition administered qd for 7 days beginning 8 days after tumor-cell implantation; format: functional; details: 168 h, time 7 day, read-out: MED; summary of the method: as §1
[15] = Antitumor activity against human JJN-3R cells xenografted in mouse assessed as tumor growth inhibition at 4 mg/kg, po qd administered for 7 days beginning 8 days after tumor-cell implantation; format: functional; details: 168 h, time 7 day, read-out: TGI; summary of the method: as §1
[16] = Antitumor activity against human JJN-3R cells xenografted in mouse assessed as tumor growth inhibition at 2 mg/kg, po qd administered for 7 days beginning 8 days after tumor-cell implantation; format: functional; details: 168 h, time 7 day, read-out: TGI; summary of the method: as §1

Row | Compound | IC50 [1] | IC50 [2] | half-life [4] | half-life [5] | half-life [6] | half-life [7] | half-life [8] | Papp [9] | fraction unbound [10] | solubility [11] | AUC(0-t) at 24 h [12] | t1/2 ([7]; microsomes, 2 h) | IC50 [3] | inhibition in vivo at 1 mg/kg [13] | minimal effective dose [14] | inhibition in vivo at 4 mg/kg [15] | inhibition in vivo at 2 mg/kg [16]
1 | [2H]C([2H])([2H])c1nnn(C)c1-c1cnc2c3ccc(C(C)(C)O)cc3n([C@H](c3ncccc3F)C3CCOCC3)c2c1 | 0.9 nM | 1 nM | 79 min | 48 min | 24 min | 36 min | 22 min | 27 ×10⁻⁶ cm/s | 0.04 | – | – | – | 3.6 nM | – | – | – | –
2 | Cc1cc([C@H](C2CCOCC2)n2c3cc(C(C)(C)O)ccc3c3ncc(-c4c(C)nnn4C)cc32)no1 | 1.6 nM | 2.8 nM | 61 min | 26 min | 10 min | 38 min | 16 min | 35 ×10⁻⁶ cm/s | – | – | – | – | 11 nM | – | – | – | –
3 | [2H]C([2H])([2H])c1nnn(C)c1-c1cnc2c3ccc(C(C)(C)O)cc3n([C@H](c3ccc(Cl)cn3)C3CCOCC3)c2c1 | 1 nM | 1.2 nM | 55 min | 62 min | 35 min | 61 min | 37 min | 61 ×10⁻⁶ cm/s | 0.06 | – | – | – | 4.8 nM | – | – | 76% | –
4 | [2H]C([2H])([2H])c1nnn(C)c1-c1cnc2c3c(F)cc(C(C)(C)O)cc3n([C@H](c3cc(C)on3)C3CCOCC3)c2c1 | – | 2.8 nM | 120 min | 33 min | 17 min | 71 min | 34 min | 41 ×10⁻⁶ cm/s | – | – | – | – | 3.9 nM | – | – | – | –
5 | [2H]C([2H])([2H])c1nnn(C)c1-c1cnc2c3ccc(C(C)(C)O)cc3n([C@H](c3cc(C)on3)C3CCOCC3)c2c1 | 1.2 nM | 2.1 nM | 64 min | 33 min | 30 min | 75 min | 37 min | 26 ×10⁻⁶ cm/s | 0.14 | – | – | – | 9.9 nM | – | – | – | –
6 | [2H]C([2H])([2H])c1nnn(C)c1-c1cnc2c3ccc(C(C)(C)O)c(F)c3n([C@H](c3cc(C)on3)C3CCOCC3)c2c1 | 2 nM | 3.9 nM | 79 min | 30 min | 30 min | 52 min | 23 min | 80 ×10⁻⁶ cm/s | 0.16 | 120 µg/mL (≈ 230 µM) | 8.7 µM·h | – | 13 nM | – | 4 mg/kg | 71% | –
7 | Cc1nnn(C)c1-c1cnc2c3ccc(C(C)(C)O)cc3n(C(c3cnn[nH]3)C3CCOCC3)c2c1 (configuration not stated) | 27 nM | 210 nM | – | – | – | – | – | 12 ×10⁻⁶ cm/s | – | – | – | – | 710 nM | – | – | – | –

The remaining compounds from weak to strong by IC50 [2], led by results:

Row | IC50 [1] | IC50 [2] | half-life [4] | half-life [5] | half-life [6] | half-life [7] | half-life [8] | Papp [9] | fraction unbound [10] | solubility [11] | AUC(0-t) at 24 h [12] | t1/2 ([7]; microsomes, 2 h) | Compound | IC50 [3] | inhibition in vivo at 1 mg/kg [13] | minimal effective dose [14] | inhibition in vivo at 4 mg/kg [15] | inhibition in vivo at 2 mg/kg [16]
8 | 2.3 nM | 7.1 nM | 83 min | 59 min | 50 min | 52 min | 36 min | 15 ×10⁻⁶ cm/s | – | – | – | – | Cc1cc([C@H](C2CCOCC2)n2c3cc(C(C)(C)O)ccc3c3ncc(-c4c(C)nnn4C)cc32)n(C)n1 | 55 nM | – | – | – | –
9 | 1.4 nM | 2.2 nM | 54 min | 3 min | 26 min | 33 min | 21 min | 69 ×10⁻⁶ cm/s | – | – | – | – | [2H]C([2H])([2H])c1nnn(C)c1-c1cnc2c3cc(F)c(C(C)(C)O)cc3n([C@H](c3cc(C)on3)C3CCOCC3)c2c1 | 14 nM | – | – | – | –
10 | 0.9 nM | 2 nM | 52 min | 46 min | 41 min | – | 19 min | 69 ×10⁻⁶ cm/s | 0.01 | 4 µg/mL (≈ 7.74 µM) | 12.6 µM·h | 32 min | [2H]C([2H])([2H])c1nnn(C)c1-c1cnc2c3cc(F)c(C(C)(C)O)cc3n([C@H](c3ccccc3)C3CCOCC3)c2c1 | 6 nM | – | – | 78% | 77%
11 | 0.6 nM | 0.9 nM | 75 min | 47 min | 16 min | 37 min | 22 min | 42 ×10⁻⁶ cm/s | 0.06 | 91 µg/mL (≈ 170 µM) | 10.9 µM·h | – | [2H]C([2H])([2H])c1nnn(C)c1-c1cnc2c3ccc(C(C)(C)O)c(F)c3n([C@H](c3ncccc3F)C3CCOCC3)c2c1 | 1.7 nM | 91% | 1 mg/kg | – | –

— ChEMBL document CHEMBL4808188, “Development of BET inhibitors as potential treatments for cancer: A search for structural diversity” (Bioorg Med Chem Lett, 2021)
